The values below come from ChEMBL document CHEMBL4007469, “Design and synthesis of dalbergin analogues and evaluation of anti-osteoporotic activity” (Bioorg Med Chem Lett, 2017).

Structures are written as SMILES. Active and inactive are the calls of the source. The calls are words filed in the database; no cut-off is given here.

Data set [1] relates to Mus musculus. Description: Osteogenic activity in Balb/c mouse drill-hole fracture model assessed as trabecular separation at 1 mg/kg, po qd via gavage for 21 days by micro-CT method (reference value: 0.219 +/- 0.015 millimeter).
For data set [2], the system named is Mus musculus. As to the kind of experiment: Anti-osteoporotic activity in ovariectomized postmenopausal Balb/c mouse model assessed as bone formation rate at 1 mg/kg, po qd via gavage for 6 weeks by fluorochromes tetracycline and calcein labeling based histomorphometric analysis (reference value: 0.098 +/- 0.01 um3.um2/day). The format is functional.
For data set [3], the system named is Mus musculus. As to the kind of experiment: Anti-osteoporotic activity in ovariectomized postmenopausal Balb/c mouse model assessed as induction of femur bone marrow cell mineralization at 1 mg/kg, po qd via gavage for 6 weeks measured on day 21 post dose by alizarin red-S staining based assay relative to control. The format is functional. Put shortly: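 Ovariectomized 8-week-old female Balb/c mice given 1.0 mg/kg/day orally by gavage for 6 weeks; bone marrow cells then cultured ex vivo. ALP activity read at 405 nm; mineralized nodules stained with Alizarin Red at day 21 of culture. Mean ± SE versus OVx group.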

The subject of data set [4] is Mus musculus. As to the kind of experiment: Anti-osteoporotic activity in ovariectomized postmenopausal Balb/c mouse model assessed as improvement in micro-artchitectural parameter in vertebrae by measuring trabecular number at 1 mg/kg, po qd via gavage for 6 weeks by micro CT-scan analysis (reference value: 2.24 +/- 0.16 /millimeter). The format is functional. Put shortly: (§1)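 Female Balb/c mice, 8 weeks old, ovariectomized, 6 weeks osteopenia development, then 1.0 mg/kg/day or gum acacia vehicle by oral gavage once daily for 6 weeks (sham, OVx and treated groups). Bones collected after sacrifice for micro-CT of trabecular microarchitecture (BV/TV, Tb.N, Tb.Th, Tb.Sp, SMI) and biomechanical testing of femur and vertebrae (energy, stiffness); mean ± SE versus OVx.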

Data set [5] deals with Mus musculus. Description: Estrogenic effect in uterine of ovariectomized postmenopausal Balb/c mouse model assessed as luminal epithelial height at 1 mg/kg, po qd via gavage for 6 weeks (reference value: 0.55 +/- 0.03 umeter). To be noted: in vivo, 1008 h. The format is ADME, organism-based.
Data set [6] concerns Mus musculus. As to the kind of experiment: Anti-osteoporotic activity in ovariectomized postmenopausal Balb/c mouse model assessed as increase in OPG gene expression in femur bone at 1 mg/kg, po qd via gavage for 6 weeks by RT-PCR method. The data set is classed as functional, organism-based. In short, it runs like this:
(§2)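 Eight-week-old female Balb/c mice, ovariectomized and left 6 weeks for osteopenia to develop; groups sham+vehicle, OVx+vehicle, OVx+1.0 mg/kg/day, dosed once daily by oral gavage for 6 weeks in gum acacia/distilled water vehicle. Mice kept at 21°C, 12 h light/dark, chow and water ad libitum. Femoral bone mRNA or serum measured after sacrifice; mean ± SE versus OVx group.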

Data set [7] concerns Mus musculus. Description: Osteogenic activity in Balb/c mouse drill-hole fracture model assessed as trabecular thickness at 1 mg/kg, po qd via gavage for 21 days by micro-CT method (reference value: 0.111 +/- 0.006 millimeter).
For another data set, the system named is Calvarial cell. Description: Induction of mineralization in mouse calvarial cells assessed as calcium nodule formation at Emax incubated for 12 days by alizarin red-S staining based spectrophotometric method. The format is functional. In short, it runs like this: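 Primary mouse calvarial osteoblasts treated with or without compound for 12 days, fixed in 4% formaldehyde, stained with alizarin red-S, and the stain extracted and quantified by the acetic acid method.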

Data set [8] deals with Mus musculus. Description: In vivo induction of osteogenesis in Balb/c mouse assessed as increase in OCN mRNA level in calvaria at 1 mg/kg/day, sc over calvarial surface for 5 consecutive days by RT-PCR method relative to control. The data set is classed as functional. Put shortly:
(§3)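 Three-week-old Balb/c mice (3 per group) injected subcutaneously over the calvarial surface daily for 5 consecutive days at 0.1, 0.5, 1 and 5 mg/kg/day. Calvaria fixed in 4% formaldehyde, paraffin-embedded, H&E-stained; tetracycline and calcein (20 mg/kg each, ip) given for MAR/BFR histomorphometry; calvarial mRNA by RT-PCR. Mean ± SE, three independent experiments, versus untreated.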

In data set [9] the test system is Mus musculus. As to the kind of experiment: Anti-osteoporotic activity in ovariectomized postmenopausal Balb/c mouse model assessed as improvement in micro-artchitectural parameter in vertebrae by measuring trabecular separation at 1 mg/kg, po qd via gavage for 6 weeks by micro CT-scan analysis (reference value: 0.288 +/- 0.021 millimeter). The data set is classed as functional. In short, it runs like this:
as §1

For data set [10], the system named is Mus musculus. As to the kind of experiment: In vivo induction of osteogenesis in Balb/c mouse assessed as bone formation at 0.5 to 1 mg/kg/day, sc over calvarial surface for 5 consecutive days. The data set is classed as functional, organism-based. In short, it runs like this: as §3
Data set [11] concerns Mus musculus. As to the kind of experiment: Anti-osteoporotic activity in ovariectomized postmenopausal Balb/c mouse model assessed as trabecular bone formation by measuring increase in bone volume fraction at 1 mg/kg, po qd via gavage for 6 weeks by micro CT-scan analysis relative to control. The format is functional. In short, it runs like this: as §1
Data set [12] deals with Mus musculus. Description: Estrogenic effect in uterine of ovariectomized postmenopausal Balb/c mouse model assessed as uterine weight at 1 mg/kg, po qd via gavage for 6 weeks (reference value: 0.025 +/- 0.02 mg). The data set is classed as ADME, organism-based. To be noted: in vivo, 1008 h.
Data set [13] has as its system Mus musculus. As to the kind of experiment: Osteogenic activity in Balb/c mouse drill-hole fracture model assessed as increase in BMP2 mRNA level at 1 mg/kg, po qd via gavage for 21 days by RT-PCR method.
The nature of data set [14]: Induction of mineralization in mouse calvarial cells assessed as increase in COL1 mRNA expression at 1 pM after 24 hrs by qRT-PCR method relative to control. The format is functional, Calvarial cell. In short, it runs like this: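 Mouse calvarial osteoblasts exposed to 1 pM for 24 h; BMP2, RunX2 and COL1 mRNA by quantitative PCR with GAPDH as internal control. Mean ± SE of three independent experiments versus untreated cells.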
Background: In qPCR the cycle at which signal appears reflects the starting amount.

For data set [15], the system named is Mus musculus. As to the kind of experiment: Osteogenic activity in Balb/c mouse drill-hole fracture model assessed as increase in OCN mRNA level at 1 mg/kg, po qd via gavage for 21 days by RT-PCR method relative to control.
Data set [16] concerns Mus musculus. Description: In vivo induction of osteogenesis in Balb/c mouse assessed as increase in COL1 mRNA level in calvaria at 1 mg/kg/day, sc over calvarial surface for 5 consecutive days by RT-PCR method relative to control. The data set is classed as functional. In short, it runs like this:
as §3

Data set [17] relates to Mus musculus. Description: Anti-osteoporotic activity in ovariectomized postmenopausal Balb/c mouse model assessed as increase in ALP gene expression in femur bone at 1 mg/kg, po qd via gavage for 6 weeks by RT-PCR method. The data set is classed as functional, organism-based. Put shortly:
as §2

Data set [18] concerns Mus musculus. Description: Anti-osteoporotic activity in ovariectomized postmenopausal Balb/c mouse model assessed as improvement in micro-artchitectural parameter in vertebrae by measuring trabecular thickness at 1 mg/kg, po qd via gavage for 6 weeks by micro CT-scan analysis (reference value: 0.047 +/- 0.001 millimeter). The data set is classed as functional. In short, it runs like this:
as §1

In data set [19] the test system is Mus musculus. As to the kind of experiment: Anti-osteoporotic activity in ovariectomized postmenopausal Balb/c mouse model assessed as increase in RunX2 gene expression in femur bone at 1 mg/kg, po qd via gavage for 6 weeks by RT-PCR method. The format is functional, organism-based. Put shortly:
as §2

The test system of data set [20] is Mus musculus. As to the kind of experiment: Anti-osteoporotic activity in ovariectomized postmenopausal Balb/c mouse model assessed as improvement in micro-artchitectural parameter in tibia by measuring trabecular separation at 1 mg/kg, po qd via gavage for 6 weeks by micro CT-scan analysis (reference value: 0.387 +/- 0.038 millimeter). The format is functional. Put shortly: as §1

Data set [21] deals with Mus musculus. Description: Estrogenic effect in uterine of ovariectomized postmenopausal Balb/c mouse model assessed as total uterine area at 1 mg/kg, po qd via gavage for 6 weeks (reference value: 837.2 +/- 36.09 um2). The data set is classed as ADME, organism-based. To be noted: in vivo, 1008 h.

For the compound `COc1cc2oc(=O)cc(-c3ccccc3)c2cc1OCCCCCN1CCN(C)CC1`, the Activity in the data set with Mus musculus [1] is 0.164 mm; with Mus musculus [2], 0.163 um3.um2/day; in the data set on Mus musculus [3], 50%; in the data set with Mus musculus [4], 4.63 /millimeter; with Mus musculus [5], 0.66 um; with Mus musculus [7] it was 0.166 mm. Also, the Activity in the data set on Mus musculus [9] amounted to 0.167 mm; in the data set on Mus musculus [12], 0.032 mg; with Mus musculus [18], 0.0522 mm; with Mus musculus [20] it was 0.294 mm; in the data set with Mus musculus [21], 958.6 um2. Further, the outcome in the data set on Mus musculus [6], with Calvarial cell, in the data set with Mus musculus [10], in the data set on Mus musculus [13], in the data set on Mus musculus [17] and with Mus musculus [19] was Active. Also, the “fold change (FC)” value in the data set on Mus musculus [8] is 4; with Mus musculus [11], 1.5; in [14] it was 6; in the data set with Mus musculus [15], 6; in the data set on Mus musculus [16] it was 4.
